21 compounds from ChEMBL document CHEMBL1126891 (J Med Chem, 1993) can be followed below.

A word on the inhibition: it is the share of the control response that was lost under treatment. A lower inhibition goes with a response near the control. As a reminder, the IC50 is the concentration that inhibits the measured activity by half. The term EC50 denotes the concentration that produces a half-maximal response. High values mean lower potency in that assay, low ones higher potency in that assay.

Data set [1] deals with Human alphaherpesvirus 2. The data set can be described thus: Inhibitory activity against Herpes simplex virus 2 in vero cells at 100 uM. The class given is functional. To be noted: Human alphaherpesvirus 2, Vero.
Data set [2] concerns the target T1, DNA polymerase alpha catalytic subunit (Homo sapiens, UniProt P09884).
T1 sequence (P09884 whole entry): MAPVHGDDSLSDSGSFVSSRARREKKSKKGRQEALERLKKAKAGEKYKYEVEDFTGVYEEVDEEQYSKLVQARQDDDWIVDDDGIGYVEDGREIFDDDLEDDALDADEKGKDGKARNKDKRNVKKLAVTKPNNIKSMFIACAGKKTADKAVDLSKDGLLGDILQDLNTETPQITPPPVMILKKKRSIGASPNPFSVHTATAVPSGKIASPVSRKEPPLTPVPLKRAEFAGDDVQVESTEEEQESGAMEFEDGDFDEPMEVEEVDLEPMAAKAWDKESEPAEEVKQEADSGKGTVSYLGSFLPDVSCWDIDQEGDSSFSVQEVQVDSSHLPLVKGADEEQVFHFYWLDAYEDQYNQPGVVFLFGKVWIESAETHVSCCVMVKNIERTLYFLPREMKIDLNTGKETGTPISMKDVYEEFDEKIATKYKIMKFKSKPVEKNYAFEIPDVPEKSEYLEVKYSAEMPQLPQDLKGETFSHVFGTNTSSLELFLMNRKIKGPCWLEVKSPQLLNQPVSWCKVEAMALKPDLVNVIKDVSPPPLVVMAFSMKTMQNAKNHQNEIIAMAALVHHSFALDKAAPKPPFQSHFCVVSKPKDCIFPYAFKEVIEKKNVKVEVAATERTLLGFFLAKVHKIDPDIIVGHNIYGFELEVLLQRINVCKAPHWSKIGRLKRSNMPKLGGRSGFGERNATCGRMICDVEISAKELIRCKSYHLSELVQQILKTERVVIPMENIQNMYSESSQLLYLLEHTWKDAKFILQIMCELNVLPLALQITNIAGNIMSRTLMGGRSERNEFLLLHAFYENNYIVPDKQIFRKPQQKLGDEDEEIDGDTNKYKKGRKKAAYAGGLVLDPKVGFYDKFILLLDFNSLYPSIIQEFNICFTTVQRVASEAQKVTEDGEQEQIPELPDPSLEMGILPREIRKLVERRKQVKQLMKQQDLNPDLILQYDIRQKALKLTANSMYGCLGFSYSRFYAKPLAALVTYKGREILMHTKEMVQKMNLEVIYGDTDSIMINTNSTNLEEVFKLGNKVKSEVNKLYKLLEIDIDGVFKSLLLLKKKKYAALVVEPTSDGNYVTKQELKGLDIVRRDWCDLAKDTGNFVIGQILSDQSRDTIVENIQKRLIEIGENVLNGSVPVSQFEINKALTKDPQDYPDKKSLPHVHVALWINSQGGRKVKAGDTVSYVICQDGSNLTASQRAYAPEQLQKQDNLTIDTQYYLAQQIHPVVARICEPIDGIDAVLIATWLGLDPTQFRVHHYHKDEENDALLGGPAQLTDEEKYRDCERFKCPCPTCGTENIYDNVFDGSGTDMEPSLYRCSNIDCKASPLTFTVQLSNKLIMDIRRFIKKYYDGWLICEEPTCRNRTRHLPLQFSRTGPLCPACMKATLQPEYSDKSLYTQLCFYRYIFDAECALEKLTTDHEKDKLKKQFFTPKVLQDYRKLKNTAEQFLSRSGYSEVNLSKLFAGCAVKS
The data set can be described thus: Percent inhibition of DNA polymerase alpha at 100 uM.

Data set [3] concerns MRC5. The data set can be described thus: Inhibitory concentration against human cytomegalovirus (HCMV1) in MRC5 cells. The class given is functional, cell-based.
Data set [4] relates to Vero. The data set can be described thus: Cytotoxicity against vero cells. The format is cell-based. The note with it: Chlorocebus sabaeus.
The subject of data set [5] is MRC5. The data set can be described thus: Inhibitory concentration against VZV in MRC5 cells. The format is functional, cell-based. The note with it: Homo sapiens.
In data set [6] the test system is Vero. The data set can be described thus: Inhibitory concentration against HSV-2 in vero cells. The class given is functional, cell-based. The note with it: Chlorocebus sabaeus. The gist of the method: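 HSV-2 plaque reduction assay in Vero cells; the value is reported as IC50 in µM.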
Data set [7] deals with Vero. The experiment in a line: Inhibitory concentration against HSV-1 in vero cells. The class given is functional, cell-based. The note with it: Chlorocebus sabaeus.
Data set [8] concerns the target T1, DNA polymerase alpha catalytic subunit. The experiment in a line: Effective concentration against DNA polymerase alpha. The format is single protein. The gist of the method:
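DNA polymerase α enzyme assay using activated calf thymus DNA as template, with no NaCl or KCl added.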

Data set [9] is described as follows: Toxicity observed in vero cells. The class given is cell-based. The note with it: Chlorocebus sabaeus.
Data set [10] relates to Nucleic Acid. The data set can be described thus: Effective concentration against DNA polymerase of Herpes simplex virus 2 (HSV-2). The format is nucleic-acid assay, Human alphaherpesvirus 2.

For the compound `C[C@@]1(CO)[C@H](O)CC[C@]2(C)C3=C[C@H](O)[C@H](CO)C[C@@H]3CC[C@@H]12`, at 100 µM the inhibition in data set [1] was 0%.

As to `COc1ccc2c(c1)[C@@]1(C)CCC[C@@](C)(C(=O)O)[C@@H]1CC2`, the inhibition in data set [2] was 4%. For the same compound, the inhibition at 100 µM in data set [1] turned out to be 31%.

On to `C[C@@]1(CO)CCC[C@]2(C)c3cc(O)c(CO)cc3CC[C@@H]12`, for which testing at 100 µM in data set [1] gave an inhibition of 0%.

`COc1cc2c(cc1CO)CC[C@H]1[C@](C)(C(=O)O)CCC[C@]21C`: the inhibition at 100 µM in [1] amounted to 13%.

As for `C[C@@]1(CO)[C@@H](O)CC[C@@]2(C)c3cc(O)c(CO)cc3CC[C@@H]12`, the IC50 in data set [3] is more than 100 µM; in data set [4] it was more than 500 µM; in data set [5], more than 100 µM; in [6], more than 100 µM; in data set [7], more than 200 µM.

On to `C[C@@]1(CO)[C@H](O)CC[C@@]2(C)c3cc(O)c(CO)cc3CC[C@@H]12`, for which the 50% inhibitory concentration (IC50) in [3] was more than 100 µM; in data set [4], more than 500 µM; in [5], more than 100 µM; in data set [6] it was more than 100 µM; in data set [7], 222 µM.

`COc1ccc2c(c1)[C@@]1(C)CC[C@@H](O)[C@@](C)(CO)[C@@H]1CC2` showed an inhibition at 100 µM in data set [1] of 36%.

For the compound `C[C@@]1(CO)[C@H](O)CC[C@]2(C)c3cc(O)c(CO)cc3CC[C@@H]12`, the EC50 in [8] is 4 µM. The half-maximal inhibitory concentration (IC50) in data set [3] was 76 µM; in data set [4], more than 500 µM; in [5] it was more than 100 µM; in [6] it was more than 100 µM; in data set [7], 133 µM. In addition, the inhibition at 100 µM in [1] was determined as 90%.

In the case of `C[C@@]1(CO)[C@H](O)CC[C@]2(C)c3cc(O)ccc3CC[C@@H]12`, in data set [8], the EC50 was found to be 8 µM. In data set [1], this compound had an inhibition at 100 µM of 25%.

For `COc1cc2c(cc1CO)CC[C@H]1[C@](C)(CO)CCC[C@]21C`, the inhibition in [2] turned out to be 3%; in [9], 100%.

With `COc1cc2c(cc1CO)CC[C@H]1[C@](C)(CO)[C@H](O)CC[C@]21C`, the IC50 in [3] is more than 100 µM; in data set [4], more than 500 µM; in data set [5], more than 100 µM; in data set [6], more than 100 µM; in data set [7], more than 100 µM.

In the case of `C[C@@]1(C(=O)O)CCC[C@]2(C)c3cc(O)c(CO)cc3CC[C@@H]12`, the inhibition at 100 µM in [1] is 15%.

Regarding `COC(=O)[C@]1(C)CCC[C@]2(C)c3cc(OC)c(C=O)cc3CC[C@@H]12`, the inhibition in [9] was 100%.

For the compound `COC(=O)[C@]1(C)CCC[C@]2(C)c3cc(OC)c(CO)cc3CC[C@@H]12`, testing at 100 µM in [1] gave an inhibition of 100%.

The compound `C[C@@]1(CO)[C@@H](O)CC[C@]2(C)c3cc(O)c(CO)cc3CC[C@@H]12` yielded an EC50 in data set [8] of 7 µM. For the same compound, the IC50 is more than 100 µM in [3]; more than 500 µM in [4]; more than 100 µM in data set [5]; more than 100 µM in data set [6]; 198 µM in data set [7]. The compound also showed an inhibition at 100 µM in data set [1] of 19%.

As for `COc1ccc2c(c1)[C@@]1(C)CCC[C@@](C)(N)[C@@H]1CC2`, it took 1 µM to reach a half-maximal effect in data set [8] (EC50). Besides, in data set [1], the inhibition at 100 µM amounted to 100%.

`COc1ccc2c(c1)[C@@]1(C)CC[C@H](O)[C@@](C)(CO)[C@@H]1CC2`: in [1], at 100 µM the inhibition was 10%.

`C[C@@]1(CO)[C@@H](O)CC[C@]2(C)c3cc(O)ccc3CC[C@@H]12` had an inhibition at 100 µM in data set [1] of 34%.

`C[C@@]1(C(=O)O)CCC[C@]2(C)c3cc(O)c(C=O)cc3CC[C@@H]12` showed a concentration for a half-maximal effect (EC50) in [8] of 5 µM. In data set [1], this compound returned an inhibition at 100 µM of 0%.

As to `COc1cc2c(cc1CO)CC[C@H]1[C@](C)(CO)[C@@H](O)CC[C@]21C`, the IC50 was more than 100 µM in data set [3]; more than 500 µM in data set [4]; more than 100 µM in data set [5]; more than 100 µM in [6]; more than 100 µM in data set [7].

The compound `C[C@@]1(CO)[C@H](O)CC[C@@]2(C)[C@H]1CC[C@H]1C[C@@H]3C[C@@]12CC[C@]3(O)CO` [APHIDICOLIN] registered an EC50 in data set [10] of 5 µM.
